Tests used:
[1] = organism: Homo sapiens; assay: Selectivity ratio of Ki for displacement of [3H]CGS21680 from recombinant human A2AAR expressed in HEK293 cell membranes to Ki for displacement of [125I]AB-MEC from recombinant human A3R expressed in CHO cell membranes
[2] = target: T1, Adenosine receptor A1 (Homo sapiens) (UniProt P30542); assay: Displacement of [3H]R-PIA from recombinant human A1AR expressed in CHO cell membranes at 10 uM relative to control
T1 sequence (whole entry): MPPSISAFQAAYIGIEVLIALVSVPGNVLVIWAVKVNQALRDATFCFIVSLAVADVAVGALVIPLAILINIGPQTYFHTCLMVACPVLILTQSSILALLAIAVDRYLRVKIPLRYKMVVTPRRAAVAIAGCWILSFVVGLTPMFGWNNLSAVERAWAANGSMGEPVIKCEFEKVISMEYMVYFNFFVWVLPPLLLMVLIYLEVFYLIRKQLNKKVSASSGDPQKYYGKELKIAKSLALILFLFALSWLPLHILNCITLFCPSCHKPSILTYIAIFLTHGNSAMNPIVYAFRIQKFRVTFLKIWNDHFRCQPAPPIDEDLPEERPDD
Summary of the method: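 [3H]R-PIA competition at membranes of CHO cells expressing recombinant human A1AR, with test compound at a single concentration of 10 μM. Adenosine deaminase (3 units/mL) present in the 30 min, 30 °C preincubation and during incubation. Final DMSO ≤2%. Bound radioligand collected on GF/B filters. Reported as % inhibition of specific binding.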

[3] = organism: Homo sapiens; assay: Selectivity ratio of Ki for displacement of [3H]R-PIA from recombinant human A1AR expressed in CHO cell membranes to Ki for displacement of [3H]CGS21680 from recombinant human A2AAR expressed in HEK293 cell membranes
[4] = organism: Homo sapiens; assay: Selectivity ratio of Ki for displacement of [3H]R-PIA from recombinant human A1AR expressed in CHO cell membranes to Ki for displacement of [125I]AB-MEC from recombinant human A3R expressed in CHO cell membranes

Cn1cc2c(nc(NC(=O)Nc3ccc(CC(=O)O)cc3)n3nc(-c4ccco4)nc23)n1
Ratio Ki [1]: 7.8
inhibition [2]: 4%
Ratio Ki [3]: > 10
Ratio Ki [4]: > 78

Cn1cc2c(nc(NC(=O)CCCc3cn(CCCCCCNC(=O)c4ccc(-c5c6ccc(=N)c(S(=O)(=O)O)c-6oc6c(S(=O)(=O)O)c(N)ccc56)c(C(=O)O)c4)nn3)n3nc(-c4ccco4)nc23)n1
Ratio Ki [1]: 2.83
